# Data taken from ChEMBL document CHEMBL3525966, “Compartmental and enzyme kinetic modeling to elucidate the biotransformation pathway of a centrally acting antitrypanosomal prodrug” (Drug Metab Dispos, 2013).
# Assays:
# [1] = system: Liver microsome; experiment: Prodrug conversion in human liver microsomes assessed as elution time treated with 10 uM DB868 after 180 mins incubation by HPLC-UV chromatography; type: ADME; conditions: 3 h
# Procedure, shortened: (§1)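 HLM or RLM (0.5 mg/mL) were incubated in triplicate in 100 mM phosphate pH 7.4 with 10 mM MgCl2 and an NADPH-regenerating system (1 mM NADP+, glucose 6-phosphate, G6PDH). DB868 was 10 µM. Sampled up to 180 min. Prodrug and metabolites were measured by HPLC-UV at 359 nm and expressed relative to initial prodrug; DB829 LLOQ 50 nM.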
# [2] = system: Liver microsome; experiment: Prodrug conversion in rat liver microsomes treated with 10 uM DB868 after 180 mins incubation by HPLC-UV chromatography; type: ADME; conditions: 3 h; procedure, shortened: as §1
# [3] = Ratio of drug metabolism in sandwich-cultured human hepatocytes to drug metabolism in sandwich-cultured rat hepatocytes treated with 10 uM DB868 after 24 hrs of incubation by HPLC-MS/MS analysis
# [4] = Drug metabolism in sandwich-cultured rat hepatocytes treated with 10 uM DB868 after 24 hrs of incubation by HPLC-MS/MS analysis; type: ADME, cell-based, Hepatocyte
# Procedure, shortened: (§2)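 Sandwich-cultured hepatocytes were used on day 5 (human) or day 4 (rat) and rinsed with warm phenol-red-free DMEM. They were then exposed to 10 µM DB868 (0.1–0.2% DMSO) at 37°C. Medium and methanol/water cell lysates were collected at 0.5, 2, 4 and 24 h. Analytes were quantified by HPLC/MS/MS with deuterated internal standards; protein by Bradford. Replicates: 6 (human) or 4 (rat).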
# [5] = system: Liver microsome; experiment: Drug level in human liver microsomes treated with 10 uM DB868 prodrug after 180 mins incubation by HPLC-UV chromatography relative to initial prodrug concentration; type: ADME; conditions: 3 h; procedure, shortened: as §1
# [6] = Drug metabolism in sandwich-cultured human hepatocytes treated with 10 uM DB868 after 24 hrs of incubation by HPLC-MS/MS analysis; type: ADME, cell-based, Hepatocyte; procedure, shortened: as §2
# [7] = biological target: T1, Cytochrome P450 1A2 (Rattus norvegicus, UniProt P04799); experiment: Drug metabolism in rat recombinant CYP1A2 treated with at 5 uM DB868 after 180 mins incubation by HPLC-UV chromatography; type: ADME; conditions: recombinant enzyme, 15 min, in the assay text read “15 mins” for “180 mins”
# T1 sequence (P04799 whole entry): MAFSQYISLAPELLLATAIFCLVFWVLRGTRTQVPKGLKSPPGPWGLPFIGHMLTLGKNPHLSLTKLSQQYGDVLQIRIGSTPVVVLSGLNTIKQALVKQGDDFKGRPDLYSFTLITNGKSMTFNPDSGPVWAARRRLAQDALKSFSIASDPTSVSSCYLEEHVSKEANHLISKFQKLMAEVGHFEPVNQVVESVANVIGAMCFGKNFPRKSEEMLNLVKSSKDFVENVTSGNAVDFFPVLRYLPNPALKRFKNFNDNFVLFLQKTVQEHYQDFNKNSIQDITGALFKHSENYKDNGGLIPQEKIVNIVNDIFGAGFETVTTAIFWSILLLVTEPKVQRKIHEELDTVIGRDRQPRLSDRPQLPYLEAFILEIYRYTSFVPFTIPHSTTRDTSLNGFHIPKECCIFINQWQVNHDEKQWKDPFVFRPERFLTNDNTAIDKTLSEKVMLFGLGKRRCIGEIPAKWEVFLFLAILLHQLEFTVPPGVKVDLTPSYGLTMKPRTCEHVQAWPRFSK
# Procedure, shortened: (§3)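 Insect-cell-expressed human or rat P450 (with NADPH-P450 reductase, some also with cytochrome b5) at 0.1 pmol/µL in 100 mM potassium phosphate pH 7.4 with 10 mM MgCl2. DB868 (for M1) or M1 (for M2) was added at 5 µM (0.5% DMSO) and started with 2 mM NADPH. Stopped after 15 min with ice-cold acetonitrile, then HPLC-UV. Duplicate incubations.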
# [8] = biological target: T2, Cytochrome P450 1A2 (Homo sapiens, UniProt P05177); experiment: Activity at human recombinant CYP1A2-mediated drug metabolism treated with 5 uM DB868 after 180 mins incubation by HPLC-UV chromatography; type: ADME; conditions: recombinant enzyme, 15 min, in the assay text read “15 mins” for “180 mins”; procedure, shortened: as §3
# T2 sequence (P05177 whole entry): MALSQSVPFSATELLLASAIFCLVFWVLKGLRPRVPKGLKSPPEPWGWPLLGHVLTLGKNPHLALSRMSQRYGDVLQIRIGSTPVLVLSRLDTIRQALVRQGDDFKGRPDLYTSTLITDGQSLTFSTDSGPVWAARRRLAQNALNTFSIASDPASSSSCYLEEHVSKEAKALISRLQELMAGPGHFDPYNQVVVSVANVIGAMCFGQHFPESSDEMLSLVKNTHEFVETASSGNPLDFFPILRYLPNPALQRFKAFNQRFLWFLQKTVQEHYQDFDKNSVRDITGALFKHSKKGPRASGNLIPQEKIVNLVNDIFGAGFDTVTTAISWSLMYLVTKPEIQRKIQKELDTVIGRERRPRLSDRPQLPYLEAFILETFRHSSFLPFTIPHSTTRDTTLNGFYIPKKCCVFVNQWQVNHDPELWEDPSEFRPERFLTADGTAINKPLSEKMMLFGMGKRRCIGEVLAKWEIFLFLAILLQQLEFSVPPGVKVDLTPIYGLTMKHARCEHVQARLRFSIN
# [9] = Drug metabolism in sandwich-cultured human hepatocytes treated with 10 uM DB868 after 4 hrs of incubation by HPLC-MS/MS analysis; type: ADME, cell-based, Hepatocyte; procedure, shortened: as §2
# [10] = system: Liver microsome; experiment: Prodrug conversion in rat liver microsomes assessed as elution time treated with 10 uM DB868 after 180 mins incubation by HPLC-UV chromatography; type: ADME; conditions: 3 h; procedure, shortened: as §1
# [11] = Drug metabolism in sandwich-cultured rat hepatocytes treated with 10 uM DB868 after 4 hrs of incubation by HPLC-MS/MS analysis; type: ADME, cell-based, Hepatocyte; procedure, shortened: as §2
# [12] = biological target: T3, Cytochrome P450 3A4 (Homo sapiens, UniProt P08684); experiment: Drug metabolism in human recombinant CYP3A4 treated with at 5 uM DB868 after 15 mins incubation by HPLC-UV chromatography; conditions: recombinant enzyme
# [13] = biological target: T3, Cytochrome P450 3A4; experiment: Activity at human recombinant CYP3A4-mediated drug metabolism treated with 5 uM DB868 after 180 mins incubation by HPLC-UV chromatography; type: ADME; conditions: recombinant enzyme, 15 min, in the assay text read “15 mins” for “180 mins”; procedure, shortened: as §3
# [14] = biological target: T4, Cytochrome P450 4F2 (Homo sapiens, UniProt P78329); experiment: Activity at human recombinant CYP4F2-mediated drug metabolism treated with 5 uM DB868 […] by HPLC-UV chromatography; type: ADME; conditions: recombinant enzyme, 3 h
# T4 sequence (P78329 whole entry): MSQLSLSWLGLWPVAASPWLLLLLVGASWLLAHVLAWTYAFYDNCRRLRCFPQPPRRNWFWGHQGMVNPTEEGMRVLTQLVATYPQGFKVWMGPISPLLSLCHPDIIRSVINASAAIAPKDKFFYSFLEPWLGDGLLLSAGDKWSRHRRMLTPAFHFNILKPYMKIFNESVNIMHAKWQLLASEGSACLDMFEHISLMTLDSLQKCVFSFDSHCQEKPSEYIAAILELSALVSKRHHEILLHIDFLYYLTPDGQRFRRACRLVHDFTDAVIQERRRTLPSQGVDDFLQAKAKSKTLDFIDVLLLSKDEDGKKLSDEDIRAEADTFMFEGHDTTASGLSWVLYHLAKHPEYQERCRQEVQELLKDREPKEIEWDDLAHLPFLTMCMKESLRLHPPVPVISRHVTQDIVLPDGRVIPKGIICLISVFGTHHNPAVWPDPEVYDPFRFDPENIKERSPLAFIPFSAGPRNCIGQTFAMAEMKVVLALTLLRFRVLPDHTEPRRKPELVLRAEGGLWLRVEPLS
# [15] = system: Liver microsome; experiment: Drug metabolism in human liver microsomes assessed as (3Z,3'Z)-6,6'-(furan-2,5-diyl)bis(N'-hydroxynicotinimidamide) formation measured per mg of protein by HPLC-MS/MS analysis; type: ADME
# Procedure, shortened: (§4)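 M2 formation kinetics: HLM (0.5 mg/mL) with M1 at 0.1–25 µM in phosphate pH 7.4 with MgCl2, started with 2 mM NADPH. Run 5 min in triplicate under initial-rate conditions. Quantified by HPLC/MS/MS and fitted to the Hill equation (S50, Vmax, n).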
# [16] = system: Liver microsome; experiment: Drug metabolism in human liver microsomes assessed as (3Z,3'Z)-6,6'-(furan-2,5-diyl)bis(N'-hydroxynicotinimidamide) formation measured by HPLC-MS/MS analysis; type: ADME; procedure, shortened: as §4
# [17] = biological target: T5, Cytochrome P450 4F1 (Rattus norvegicus, UniProt P33274); experiment: Drug metabolism in rat recombinant […] treated with at 5 uM DB868 after 180 mins incubation by HPLC-UV chromatography; type: ADME; conditions: recombinant enzyme, 3 h
# T5 sequence (P33274 whole entry): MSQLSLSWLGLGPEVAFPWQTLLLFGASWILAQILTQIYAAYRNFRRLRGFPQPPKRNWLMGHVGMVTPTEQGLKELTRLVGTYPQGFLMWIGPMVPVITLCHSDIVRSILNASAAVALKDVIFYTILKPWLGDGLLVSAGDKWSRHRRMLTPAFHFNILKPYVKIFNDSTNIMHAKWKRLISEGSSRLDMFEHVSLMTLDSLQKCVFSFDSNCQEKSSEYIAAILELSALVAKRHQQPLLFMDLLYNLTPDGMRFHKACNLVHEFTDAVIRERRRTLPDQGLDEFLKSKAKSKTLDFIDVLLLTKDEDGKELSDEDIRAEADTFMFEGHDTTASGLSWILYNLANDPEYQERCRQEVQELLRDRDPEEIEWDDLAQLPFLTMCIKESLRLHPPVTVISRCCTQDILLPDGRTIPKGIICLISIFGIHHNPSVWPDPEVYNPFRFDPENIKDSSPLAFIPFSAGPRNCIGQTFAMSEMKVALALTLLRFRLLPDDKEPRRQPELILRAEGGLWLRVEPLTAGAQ
# T3 sequence (P08684 whole entry): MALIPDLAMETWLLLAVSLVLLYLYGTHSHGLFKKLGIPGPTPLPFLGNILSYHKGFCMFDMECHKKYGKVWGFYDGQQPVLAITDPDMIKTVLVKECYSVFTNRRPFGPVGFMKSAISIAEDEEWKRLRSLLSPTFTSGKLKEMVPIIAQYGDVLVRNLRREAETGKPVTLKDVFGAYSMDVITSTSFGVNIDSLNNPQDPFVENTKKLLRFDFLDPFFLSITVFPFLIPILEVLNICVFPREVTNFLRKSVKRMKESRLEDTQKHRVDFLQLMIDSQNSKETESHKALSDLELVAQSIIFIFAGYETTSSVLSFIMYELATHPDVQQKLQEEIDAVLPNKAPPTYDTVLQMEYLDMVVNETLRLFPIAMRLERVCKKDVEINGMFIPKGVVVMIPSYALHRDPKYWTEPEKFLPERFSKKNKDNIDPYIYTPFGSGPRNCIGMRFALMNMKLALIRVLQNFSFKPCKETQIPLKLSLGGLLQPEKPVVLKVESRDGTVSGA
SMILES,Retention_time [1],Drug metabolism [2],Ratio [3],Drug metabolism [4],Drug metabolism [5],Drug metabolism [6],Drug metabolism [7],Drug metabolism [8],Drug metabolism [9],Retention_time [10],Drug metabolism [11],Drug metabolism [12],Drug metabolism [13],Drug metabolism [14],Vmax [15],S50 [16],Drug metabolism [17]
Cl.N=C(N)c1ccc(-c2ccc(-c3ccc(C(=N)N)cn3)o2)nc1,5.8 min,metabolite_not_detected,7800,metabolite_detected,metabolite_detected,metabolite_detected,–,–,–,–,–,–,–,–,–,–,–
N=C(NO)c1ccc(-c2ccc(-c3ccc(C(=N)NO)cn3)o2)nc1,10.5 min,–,–,–,–,metabolite_detected,metabolite_detected,metabolite_detected,metabolite_detected,10.5 min,–,–,–,–,–,–,–
N=C(N)c1ccc(-c2ccc(-c3ccc(/C(N)=N/O)cn3)o2)nc1,8.3 min,–,–,–,–,–,–,–,–,8.3 min,–,–,–,–,–,–,–
CO/N=C(\N)c1ccc(-c2ccc(-c3ccc(C(=N)N)cn3)o2)nc1,12.3 min,–,–,metabolite_detected,–,metabolite_detected,–,–,metabolite_detected,12.3 min,metabolite_detected,–,–,–,–,–,–
CO/N=C(/N)c1ccc(-c2ccc(-c3ccc(/C(N)=N/O)cn3)o2)nc1,14.5 min,–,–,–,–,–,metabolite_detected,metabolite_detected,metabolite_detected,14.5 min,metabolite_detected,metabolite_detected,metabolite_detected,metabolite_detected,180 pmol/min,18 µM,metabolite_detected
